Source: ChEMBL document CHEMBL5058577, “EUbOPEN Chemogenomics Library 2 (Multiplex)” (2022)

System: U2OS
Test: Multiplex assay against U2OS
Format: toxicity, cell-based
Conditions: human
Method in brief: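 With compound added, live cells were imaged on a CQ1 microscope at 37°C and 5% CO2; staining with Hoechst33342, BioTracker Green Microtubule Cytoskeleton Dye, MitoTracker Red and Annexin V Alexa Fluor 680 had been done at seeding. The CellPathfinder machine-learning gating scheme split cells into Hoechst high-intensity objects or normal cells, normal cells into healthy, pyknosed or fragmented nuclei, and pyknosed cells into mitotic or apoptotic. The tubulin, mitochondrial-mass and membrane-permeability phenotypes are per cents of healthy-nucleus cells.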

[1] = 12 h, 1 µM, compound concentration 1 uM, replicate 1
[2] = 12 h, 1 µM, compound concentration 1 uM, replicate 2
[3] = 12 h, 10 µM, compound concentration 10 uM, replicate 1
[4] = 12 h, 10 µM, compound concentration 10 uM, replicate 2
[5] = 24 h, 1 µM, compound concentration 1 uM, replicate 1
[6] = 24 h, 1 µM, compound concentration 1 uM, replicate 2
[7] = 24 h, 10 µM, compound concentration 10 uM, replicate 1
[8] = 24 h, 10 µM, compound concentration 10 uM, replicate 2
[9] = 48 h, 1 µM, compound concentration 1 uM, replicate 1
[10] = 48 h, 1 µM, compound concentration 1 uM, replicate 2
[11] = 48 h, 10 µM, compound concentration 10 uM, replicate 1
[12] = 48 h, 10 µM, compound concentration 10 uM, replicate 2

For `O=C(NCC(=O)N1CC[C@H](N[C@H]2CC[C@@](O)(c3ccc(-c4ncccn4)cn3)CC2)C1)c1cccc(C(F)(F)F)c1` [PF-4136309], the “Population Apoptotic (%)” value [1] was 79%, the “Population Fragmented Nuclei (%)” value [1] was 25% and the “Population Healthy Nuclei (%)” value [1] was 64%. For the same compound, the “Population Hoechst High Intensity Objects (%)” value [1] was 1%, the “Population Membrane Permeable-Phenotype (%)” value [1] was 6% and the “Population Mitochondria Different-Phenotype (%)” value [1] was 3%. For the same compound, the “Population Mitotic Cells (%)” value [1] was 20%, the “Population Normal (%)” value [1] was 98% and the “Population Pyknosed Nuclei (%)” value [1] was 9%. The “Population Tubulin-Different-Phenotype (%)” value [1] was 4%, the “Total Cell Count” value [1] was 249 and the “Population Apoptotic (%)” value [2] was 93%. For the same compound, the “Population Fragmented Nuclei (%)” value [2] was 13%, the “Population Healthy Nuclei (%)” value [2] was 74% and the “Population Hoechst High Intensity Objects (%)” value [2] was 4%. The “Population Membrane Permeable-Phenotype (%)” value [2] was 11%, the “Population Mitochondria Different-Phenotype (%)” value [2] was 5% and the “Population Mitotic Cells (%)” value [2] was 6%. The “Population Normal (%)” value [2] was 95%, the “Population Pyknosed Nuclei (%)” value [2] was 12% and the “Population Tubulin-Different-Phenotype (%)” value [2] was 8%. For the same compound, the “Total Cell Count” value [2] was 138, the “Population Apoptotic (%)” value [3] was 68% and the “Population Fragmented Nuclei (%)” value [3] was 25%. For the same compound, the “Population Healthy Nuclei (%)” value [3] was 62%, the “Population Hoechst High Intensity Objects (%)” value [3] was 4% and the “Population Membrane Permeable-Phenotype (%)” value [3] was 15%. For the same compound, the “Population Mitochondria Different-Phenotype (%)” value [3] was 4%, the “Population Mitotic Cells (%)” value [3] was 31% and the “Population Normal (%)” value [3] was 95%. For the same compound, the “Population Pyknosed Nuclei (%)” value [3] was 12%, the “Population Tubulin-Different-Phenotype (%)” value [3] was 9% and the “Total Cell Count” value [3] was 242. For the same compound, the “Population Apoptotic (%)” value [4] was 60%, the “Population Fragmented Nuclei (%)” value [4] was 22% and the “Population Healthy Nuclei (%)” value [4] was 66%. The “Population Hoechst High Intensity Objects (%)” value [4] was 1%, the “Population Membrane Permeable-Phenotype (%)” value [4] was 25% and the “Population Mitochondria Different-Phenotype (%)” value [4] was 10%. For the same compound, the “Population Mitotic Cells (%)” value [4] was 40%, the “Population Normal (%)” value [4] was 98% and the “Population Pyknosed Nuclei (%)” value [4] was 11%. For the same compound, the “Population Tubulin-Different-Phenotype (%)” value [4] was 11%, the “Total Cell Count” value [4] was 90 and the “Population Apoptotic (%)” value [5] was 80%. The “Population Fragmented Nuclei (%)” value [5] was 22%, the “Population Healthy Nuclei (%)” value [5] was 69% and the “Population Hoechst High Intensity Objects (%)” value [5] was 1%. The “Population Membrane Permeable-Phenotype (%)” value [5] was 4%, the “Population Mitochondria Different-Phenotype (%)” value [5] was 2% and the “Population Mitotic Cells (%)” value [5] was 20%. The “Population Normal (%)” value [5] was 98%, the “Population Pyknosed Nuclei (%)” value [5] was 8% and the “Population Tubulin-Different-Phenotype (%)” value [5] was 2%. The “Total Cell Count” value [5] was 304, the “Population Apoptotic (%)” value [6] was 91% and the “Population Fragmented Nuclei (%)” value [6] was 16%. For the same compound, the “Population Healthy Nuclei (%)” value [6] was 76%, the “Population Hoechst High Intensity Objects (%)” value [6] was 3% and the “Population Membrane Permeable-Phenotype (%)” value [6] was 5%. The “Population Mitochondria Different-Phenotype (%)” value [6] was 4%, the “Population Mitotic Cells (%)” value [6] was 8% and the “Population Normal (%)” value [6] was 96%. For the same compound, the “Population Pyknosed Nuclei (%)” value [6] was 7%, the “Total Cell Count” value [6] was 169 and the “Population Apoptotic (%)” value [7] was 83%. For the same compound, the “Population Fragmented Nuclei (%)” value [7] was 23%, the “Population Healthy Nuclei (%)” value [7] was 62% and the “Population Hoechst High Intensity Objects (%)” value [7] was 3%. For the same compound, the “Population Membrane Permeable-Phenotype (%)” value [7] was 10%, the “Population Mitochondria Different-Phenotype (%)” value [7] was 3% and the “Population Mitotic Cells (%)” value [7] was 16%. For the same compound, the “Population Normal (%)” value [7] was 96%, the “Population Pyknosed Nuclei (%)” value [7] was 13% and the “Population Tubulin-Different-Phenotype (%)” value [7] was 3%. The “Total Cell Count” value [7] was 271, the “Population Apoptotic (%)” value [8] was 75% and the “Population Fragmented Nuclei (%)” value [8] was 21%. The “Population Healthy Nuclei (%)” value [8] was 70%, the “Population Hoechst High Intensity Objects (%)” value [8] was 0% and the “Population Membrane Permeable-Phenotype (%)” value [8] was 15%. For the same compound, the “Population Mitochondria Different-Phenotype (%)” value [8] was 11%, the “Population Mitotic Cells (%)” value [8] was 25% and the “Population Normal (%)” value [8] was 99%. The “Population Pyknosed Nuclei (%)” value [8] was 7%, the “Population Tubulin-Different-Phenotype (%)” value [8] was 7% and the “Total Cell Count” value [8] was 102. The “Population Apoptotic (%)” value [9] was 87%, the “Population Fragmented Nuclei (%)” value [9] was 14% and the “Population Healthy Nuclei (%)” value [9] was 74%. For the same compound, the “Population Hoechst High Intensity Objects (%)” value [9] was 2%, the “Population Membrane Permeable-Phenotype (%)” value [9] was 4% and the “Population Mitochondria Different-Phenotype (%)” value [9] was 3%. The “Population Mitotic Cells (%)” value [9] was 12%, the “Population Normal (%)” value [9] was 97% and the “Population Pyknosed Nuclei (%)” value [9] was 11%. The “Population Tubulin-Different-Phenotype (%)” value [9] was 3%, the “Total Cell Count” value [9] was 443 and the “Population Apoptotic (%)” value [10] was 96%. For the same compound, the “Population Fragmented Nuclei (%)” value [10] was 12%, the “Population Healthy Nuclei (%)” value [10] was 75% and the “Population Hoechst High Intensity Objects (%)” value [10] was 3%. The “Population Membrane Permeable-Phenotype (%)” value [10] was 6%, the “Population Mitotic Cells (%)” value [10] was 4% and the “Population Normal (%)” value [10] was 96%. The “Population Tubulin-Different-Phenotype (%)” value [10] was 4%, the “Total Cell Count” value [10] was 224 and the “Population Apoptotic (%)” value [11] was 69%. The “Population Fragmented Nuclei (%)” value [11] was 22%, the “Population Healthy Nuclei (%)” value [11] was 61% and the “Population Hoechst High Intensity Objects (%)” value [11] was 4%. For the same compound, the “Population Membrane Permeable-Phenotype (%)” value [11] was 9%, the “Population Mitochondria Different-Phenotype (%)” value [11] was 5% and the “Population Mitotic Cells (%)” value [11] was 30%. For the same compound, the “Population Normal (%)” value [11] was 95%, the “Population Pyknosed Nuclei (%)” value [11] was 15% and the “Population Tubulin-Different-Phenotype (%)” value [11] was 4%. The “Total Cell Count” value [11] was 360, the “Population Apoptotic (%)” value [12] was 92% and the “Population Fragmented Nuclei (%)” value [12] was 20%. The “Population Healthy Nuclei (%)” value [12] was 60%, the “Population Hoechst High Intensity Objects (%)” value [12] was 0% and the “Population Membrane Permeable-Phenotype (%)” value [12] was 15%. The “Population Mitochondria Different-Phenotype (%)” value [12] was 8%, the “Population Mitotic Cells (%)” value [12] was 7% and the “Population Normal (%)” value [12] was 100%. The “Population Pyknosed Nuclei (%)” value [12] was 18% and the “Total Cell Count” value [12] was 138.
